{"data": "Results gathered from unrelated publications", "action": "inhibitor", "CDK5 with p25": "Cyclin-dependent kinase 5, with p25 (CDK5, Homo sapiens, UniProt Q00535)", "CDK5 with p35": "Cyclin-dependent kinase 5, with p35 (CDK5, Homo sapiens, UniProt Q00535)", "CDK5": "Cyclin-dependent kinase 5 (CDK5, Homo sapiens, UniProt Q00535)", "note": "Compare with care: the assays were run in different laboratories."}
{"Structure (SMILES)": "COc1cc2ncnc(Nc3ccc(Oc4ccccc4)cc3C)c2cc1OC", "target": "CDK5 with p25", "assay": "enzyme activity", "setting": "1 µM", "inhibition [%]": 7}
{"Structure (SMILES)": "COc1cc(-c2cc(-c3ccc(N4CCNCC4)cc3)cnc2C)cc(OC)c1OC", "target": "CDK5 with p25", "assay": "enzyme activity", "setting": "1 µM", "inhibition [%]": 3}
{"Structure (SMILES)": "CC[C@H](C)[C@H](NC(=O)[C@H](CCC(N)=O)NC(=O)[C@H](CC(C)C)NC(=O)[C@H](CCSC)NC(=O)[C@H](CCCCN)NC(=O)[C@H](CO)NC(=O)[C@H](CO)NC(=O)[C@H](CCSC)NC(=O)[C@H](CC(C)C)NC(=O)[C@H](CC(N)=O)NC(=O)[C@@H](NC(=O)[C@@H](NC(=O)[C@H](CO)NC(=O)[C@H](CC(C)C)NC(=O)[C@H](CS)NC(=O)[C@H](CCCNC(=N)N)NC(=O)[C@H](CC(=O)O)NC(=O)[C@H](Cc1c[nH]c2ccccc12)NC(=O)[C@H](Cc1ccccc1)NC(=O)[C@H](C)NC(=O)[C@H](CCC(=O)O)NC(=O)[C@@H](N)CCCCN)C(C)C)[C@@H](C)CC)C(=O)N[C@@H](CC(N)=O)C(=O)N[C@@H](C)C(=O)O", "target": "CDK5 with p25", "assay": "enzyme activity, radiometric", "setting": "250 µM", "inhibition [%]": 59}
{"Structure (SMILES)": "Cc1ccc(-n2nc(C(C)(C)C)cc2NC(=O)Nc2ccc(OCCN3CCOCC3)c3ccccc23)cc1", "target": "CDK5 with p35", "assay": "enzyme activity", "setting": "10 µM", "inhibition [%]": -26}
{"Structure (SMILES)": "CCOc1cc(-c2nncn2C)ccc1Nc1ncc2cc(C)nc(NCC(C)(C)C)c2n1", "target": "CDK5 with p25", "assay": "enzyme activity, FRET", "setting": "1 µM", "inhibition [%]": 49}
{"Structure (SMILES)": "CN1CC(Oc2cnc(C#N)cc2-c2ccn3nc(NC(=O)C4CC4)cc3c2)C1", "target": "CDK5 with p25", "assay": "enzyme activity", "setting": "1 µM", "inhibition [%]": 4}
{"Structure (SMILES)": "CNCc1ccc(-c2cc(-c3nc(-c4ccc(S(=O)(=O)C(C)C)cc4)cnc3N)on2)cc1", "target": "CDK5 with p35", "assay": "enzyme activity", "setting": "0.4 µM", "inhibition [%]": 0}
{"Structure (SMILES)": "CN(C)C1CCN(CC#Cc2nn(C3CCCC3)c3nc(NCc4ccccc4)ncc23)C1 (centres unmarked)", "target": "CDK5 with p25", "assay": "enzyme activity, FRET", "setting": "10 µM", "inhibition [%]": 3}
{"Structure (SMILES)": "CCN1CCN(Cc2ccc(NC(=O)c3ccc(C)c(Oc4ccnc5[nH]ccc45)c3)cc2C(F)(F)F)CC1", "target": "CDK5", "assay": "target engagement in cells, chemoproteomics", "system": "Huh-7", "setting": "10 µM", "inhibition [%]": -42.6}
{"Structure (SMILES)": "Nc1nc(Nc2ccc(S(N)(=O)=O)cc2)sc1C(=O)c1ccccc1[N+](=O)[O-]", "target": "CDK5", "assay": "enzyme activity", "setting": "0.1 µM", "inhibition [%]": "95 to 96"}
{"Structure (SMILES)": "COc1cc2ncnc(Nc3ccc(Oc4ccccc4)c(C)c3C)c2cc1OC", "target": "CDK5 with p35", "assay": "enzyme activity", "setting": "1 µM", "inhibition [%]": -1}
